In ChEMBL document CHEMBL1149606, “Synthesis, 3D-QSAR, and docking studies of 1-phenyl-1H-1,2,3-triazoles as selective antagonists for beta3 over alpha1beta2gamma2 GABA receptors” (Bioorg Med Chem, 2007):

Experiments:
[1] = target: GABA A receptor alpha-1/beta-2/gamma-2 (Homo sapiens); assay: Displacement of [3H]EBOB from human recombinant GABA alpha-1-beta-2-gamma-2 receptor expressed in HEK293 cells
Homo sapiens = species on record: Homo sapiens; assay: Selectivity for human GABA-beta-3 receptor over human GABA alpha-1-beta-2-gamma-2 receptor
Outline: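 Selectivity from [³H]EBOB competition binding run separately on each receptor. β3 assay: membranes (50 µg protein) from hygromycin-selected Drosophila S2 cells stably expressing human β3, copper sulfate-induced 24 h before harvest; 0.5 nM [³H]EBOB, 10 mM Na phosphate/300 mM NaCl pH 7.5, 22 °C, 70 min. α1β2γ2 assay: membranes (150 µg) from stable HEK-293 cells; 1 nM [³H]EBOB, 50 mM Na phosphate/200 mM NaCl pH 7.4, 25 °C, 90 min. Both assays: GF/B filtration, scintillation counting, nonspecific binding with 5 µM EBOB, ≥3 repeats, probit IC50, then Cheng–Prusoff Ki (Kd 5.0 and 10.7 nM).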

[2] = target: T1, Gamma-aminobutyric acid receptor subunit beta-3 (Homo sapiens, UniProt P28472); assay: Displacement of [3H]EBOB from human recombinant GABAbeta3 receptor expressed in HEK293 cells; format: cell-based
T1 sequence (P28472 whole entry): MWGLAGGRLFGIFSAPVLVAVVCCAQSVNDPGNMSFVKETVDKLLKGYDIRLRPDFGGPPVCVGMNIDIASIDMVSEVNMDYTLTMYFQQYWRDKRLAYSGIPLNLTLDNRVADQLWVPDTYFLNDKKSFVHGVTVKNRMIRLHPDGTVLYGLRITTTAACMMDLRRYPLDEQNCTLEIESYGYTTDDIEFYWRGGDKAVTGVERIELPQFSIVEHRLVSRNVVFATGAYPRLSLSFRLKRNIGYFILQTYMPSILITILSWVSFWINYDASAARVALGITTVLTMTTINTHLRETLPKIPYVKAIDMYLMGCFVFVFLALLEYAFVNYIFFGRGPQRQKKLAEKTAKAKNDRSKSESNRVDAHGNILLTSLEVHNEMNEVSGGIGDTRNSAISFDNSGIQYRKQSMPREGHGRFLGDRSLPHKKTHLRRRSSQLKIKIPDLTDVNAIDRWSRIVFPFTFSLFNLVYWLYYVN

Musca domestica = assay: Insecticidal activity against house fly WHO/SRS assessed as mortality after 24 hrs; format: functional
Outline: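 Adult female houseflies, 3–5 days post-emergence, pretreated with piperonyl butoxide (10 µg in 1 µL acetone) 1 h before topical thoracic dosing of compound in 1 µL acetone at several doses; 30 flies per dose, kept at 25 °C with sugar and water. Mortality read at 24 h, three repeats; LD50 by probit on mean mortality.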

| SMILES | Ki [1] | Ratio Ki (Homo sapiens) | Ki [2] | LD50 (Musca domestica) |
| --- | --- | --- | --- | --- |
| CCCc1nnn(-c2c(Cl)cc(C(F)(F)F)cc2Cl)c1CO | 387 nM | 153 | 2.53 nM |  |
| CCc1nnn(-c2c(Cl)cc(C(F)(F)F)cc2Cl)c1C | 1060 nM | 150 | 7.08 nM |  |
| Nc1c(-c2ccccc2)nnn1-c1c(Cl)cc(C(F)(F)F)cc1Cl | 1160 nM | 57.1 |  |  |
| CCCc1c(C)nnn1-c1c(Cl)cc(C(F)(F)F)cc1Cl | > 9150 nM | > 17 | 539 nM |  |
| CCCCc1cn(-c2c(Cl)cc(Br)cc2Cl)nn1 | > 9150 nM | > 293 |  |  |
| CCc1nnn(-c2c(Cl)cc(C(F)(F)F)cc2Cl)c1CC |  |  | 4.27 nM |  |
| CCCc1nnn(-c2c(Cl)cc(C(F)(F)F)cc2Cl)c1CCl | 266 nM | 403 | 0.659 nM | 5.17 pmol |
| CCCCCCc1cnnn1-c1c(Cl)cc(C(F)(F)F)cc1Cl | > 9150 nM | > 10.6 |  |  |
| CCCCc1cnnn1-c1c(Cl)cc(Br)cc1Cl | > 9150 nM | > 11.7 |  |  |
| CCCCc1cn(-c2c(Cl)cccc2Cl)nn1 | > 9150 nM | > 2.6 |  |  |
| CCCCc1cnnn1-c1ccc(C(F)(F)F)cc1 | > 9150 nM | > 1.73 |  |  |
| CCCc1nnn(-c2c(Br)cc(C(F)(F)F)cc2Br)c1C | > 9150 nM | > 673 | 13.6 nM |  |
| CCCCc1cnnn1-c1c(Cl)cccc1Cl | > 9150 nM | > 4.46 |  |  |
| CCCc1nnn(-c2c(Cl)cc(C(F)(F)F)cc2Cl)c1C | 322 nM | 166 | 1.94 nM |  |
| FC(F)(F)c1cc(Cl)c(-n2nncc2-c2ccccc2)c(Cl)c1 | > 9150 nM | > 19.3 |  |  |
| CCCc1c(CO)nnn1-c1c(Cl)cc(C(F)(F)F)cc1Cl | > 9150 nM | > 2.65 | 3450 nM |  |
| CCCCc1cn(-c2c(Cl)cc(Cl)cc2Cl)nn1 | > 9150 nM | > 111 |  |  |
| CCCCc1cnnn1-c1c(Cl)cc(Cl)cc1Cl | > 9150 nM | > 2.24 |  |  |
| CCCc1cnnn1-c1c(Cl)cc(C(F)(F)F)cc1Cl | > 9150 nM | > 12.1 |  |  |

| SMILES | Ki [1] | Ratio Ki (Homo sapiens) | Ki [2] | LD50 (Musca domestica) |
| --- | --- | --- | --- | --- |
| CCCc1c(CC)nnn1-c1c(Cl)cc(C(F)(F)F)cc1Cl | > 9150 nM | > 194 | 47.2 nM |  |
| FC(F)(F)c1cc(Cl)c(-n2cc(C3CCCCC3)nn2)c(Cl)c1 | 1500 nM | 127 |  |  |
| FC(F)(F)c1cc(Cl)c(-n2cc(CCCCl)nn2)c(Cl)c1 | 616 nM | 378 |  |  |
| C#Cc1ccc(-n2nncc2CCCC)cc1 | > 9150 nM | > 1.21 |  |  |
| CCCCc1cnnn1-c1ccc(Br)cc1 | > 9150 nM | > 3.35 |  |  |
| C#Cc1cc(Cl)c(-n2cc(CCCC)nn2)c(Cl)c1 | > 9150 nM | > 264 |  |  |
| CCCc1nnn(-c2c(Cl)cc(C(F)(F)F)cc2Cl)c1CC | > 9150 nM | > 1130 | 8.07 nM |  |
| CCCCCCc1cn(-c2c(Cl)cc(C(F)(F)F)cc2Cl)nn1 | 1980 nM | 5.05 |  |  |
| FC(F)(F)c1cc(Cl)c(-n2cc(-c3ccccc3)nn2)c(Cl)c1 | > 9150 nM | > 71.5 |  |  |
| CCCc1cn(-c2c(Cl)cc(C(F)(F)F)cc2Cl)nn1 | 470 nM | 220 |  |  |
| CCCc1nnn(-c2c(Cl)cc(C(F)(F)F)cc2Cl)c1CCC | > 9150 nM | > 71.5 | 128 nM |  |
| CC(C)(C)c1cn(-c2c(Cl)cc(C(F)(F)F)cc2Cl)nn1 | 390 nM | 470 |  | 1.86 pmol |
| CCCCc1cn(-c2ccc(Br)cc2)nn1 | > 9150 nM | > 2.87 |  |  |
| CCCCCc1cnnn1-c1c(Cl)cc(C(F)(F)F)cc1Cl | > 9150 nM | > 6.58 |  |  |
| CCc1c(C)nnn1-c1c(Cl)cc(C(F)(F)F)cc1Cl |  |  | 70.1 nM |  |
| CCCCCc1cn(-c2c(Cl)cc(C(F)(F)F)cc2Cl)nn1 | 1390 nM | 50 |  |  |
| CCCCc1cn(-c2c(Cl)cc(C(F)(F)F)cc2Cl)nn1 | 1010 nM | 362 |  |  |
| CCCc1c(CCl)nnn1-c1c(Cl)cc(C(F)(F)F)cc1Cl | > 9150 nM | > 137 | 66.7 nM |  |
